Measurements taken from ChEMBL document CHEMBL1144865, “N-aminoimidazole derivatives inhibiting retroviral replication via a yet unidentified mode of action” (J Med Chem, 2003).

tested on: Human immunodeficiency virus 1; assay: Concentration required to inhibit the viral (HIV-1 NL4.3 strain) cytopathic effect by 50% in MT-4 cells.; type: functional, organism-based; details: Human immunodeficiency virus 1, MT4
Method in brief: (§1)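 Virus-infected MT-4 cells cultured with serial compound dilutions; viability measured 5 days after infection by MTT tetrazolium colorimetric read-out. The value is the concentration protecting 50% of cells from viral cytopathic effect. Averages ± SD from at least two independent experiments. HIV-2 and SIV stocks came from infected MT-4 culture supernatants.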

IC50 | Compound
> 39.7 µM | Cc1nc(SCc2ccccc2)n(Nc2cccc(Cl)c2)c1-c1ccccc1
> 187 µM | Cc1cccc(NN2C(S)=NC(C)C2c2cccc(C(=O)O)c2)c1 (stereo unspecified)

Continued, molecule first:

Compound | IC50
CC1N=C(S)N(Nc2cccc([N+](=O)[O-])c2)C1c1ccccc1 (stereo unspecified) | 11.2 µM
Cc1cccc(Nn2cnc(C)c2C)c1 | > 312 µM
CC1N=C(S)N(Nc2cccc(Cl)c2)C1c1cccc(C#N)c1 (stereo unspecified) | 42 µM
Cc1ncn(Nc2cccc(Cl)c2)c1-c1cccc(C(=O)O)c1 | > 161 µM
CCC1N=C(S)N(Nc2cccc(C)c2)C1c1ccccc1 (stereo unspecified) | 12.8 µM
CCc1ncn(Nc2cccc(C)c2)c1-c1ccccc1 | > 27.9 µM
Cc1nc(S)n(Nc2cccc(Cl)c2)c1-c1cccc(Br)c1 | 5.6 µM

tested on: Human immunodeficiency virus 1; assay: Concentration required to inhibit the viral (HIV-1 IIIB strain) cytopathic effect by 50% in MT-4 cells.; type: functional, organism-based; details: Human immunodeficiency virus 1, MT4; method in brief: as §1

IC50 | Compound
> 39.7 µM | Cc1nc(SCc2ccccc2)n(Nc2cccc(Cl)c2)c1-c1ccccc1
> 187 µM | Cc1cccc(NN2C(S)=NC(C)C2c2cccc(C(=O)O)c2)c1 (stereo unspecified)

The remaining lines, values behind:

Compound | IC50
CC1N=C(S)N(Nc2cccc([N+](=O)[O-])c2)C1c1ccccc1 (stereo unspecified) | 7.29 µM
Cc1cccc(Nn2cnc(C)c2C)c1 | > 312 µM
CC1N=C(S)N(Nc2cccc(Cl)c2)C1c1cccc(C#N)c1 (stereo unspecified) | ≥ 99.4 µM
Cc1ncn(Nc2cccc(Cl)c2)c1-c1cccc(C(=O)O)c1 | > 161 µM
CCC1N=C(S)N(Nc2cccc(C)c2)C1c1ccccc1 (stereo unspecified) | 17.6 µM
CCc1ncn(Nc2cccc(C)c2)c1-c1ccccc1 | > 27.9 µM
Cc1nc(S)n(Nc2cccc(Cl)c2)c1-c1cccc(Br)c1 | 8.54 µM

tested on: Human immunodeficiency virus 2; assay: Concentration required to inhibit the viral (HIV-2 ROD) cytopathic effect by 50% in MT-4 cells.; type: functional, organism-based, MT4; details: Human immunodeficiency virus 2, MT4; method in brief: as §1

IC50 | Compound
> 20.4 µM | Cc1cc(C)cc(Nn2cnc(C)c2-c2ccccc2)c1
> 39.7 µM | Cc1nc(SCc2ccccc2)n(Nc2cccc(Cl)c2)c1-c1ccccc1
> 187 µM | Cc1cccc(NN2C(S)=NC(C)C2c2cccc(C(=O)O)c2)c1 (stereo unspecified)

Further lines, the molecule ahead of its results:

Compound | IC50
Cc1ncn(Nc2ccccc2)c1-c1ccccc1 | > 52.2 µM
CC1N=C(S)N(Nc2cccc([N+](=O)[O-])c2)C1c1ccccc1 (stereo unspecified) | > 48.3 µM
Cc1cccc(Nn2cnc(C)c2C)c1 | > 312 µM
CC1N=C(S)N(Nc2cccc(Cl)c2)C1c1cccc(C#N)c1 (stereo unspecified) | > 99.4 µM
Cc1ncn(Nc2cccc(Cl)c2)c1-c1cccc(C(=O)O)c1 | > 161 µM
CCC1N=C(S)N(Nc2cccc(C)c2)C1c1ccccc1 (stereo unspecified) | > 53.6 µM
CCc1ncn(Nc2cccc(C)c2)c1-c1ccccc1 | > 27.9 µM
Cc1nc(S)n(Nc2cccc(Cl)c2)c1-c1cccc(Br)c1 | 10.5 µM

same assay, conditions: mt4

IC50 | Compound
> 67.3 µM | Clc1cccc(Nn2cnc3c2CCCC3)c1
> 214 µM | Cc1ncn(Nc2cccc(Cl)c2)c1C

tested on: Human immunodeficiency virus 1; assay: Concentration required to inhibit the viral (HIV-1 NNRTI resistant strain) cytopathic effect by 50% in MT-4 cells.; type: functional, organism-based; details: Human immunodeficiency virus 1, MT4
Method in brief: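 MT-4 cells infected with HIV-1(III_B)-derived strain S0561945 (K103N + Y181C RT mutations, NNRTI-resistant). Cultured with varying compound concentrations; viability read on day 5 post-infection by MTT tetrazolium colorimetry. Value is the concentration giving 50% protection against virus-induced cytopathic effect. Cytotoxicity measured in parallel on mock-infected cells at day 5. Averages ± SD from at least two independent experiments.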

Compound | IC50
CC1N=C(S)N(Nc2cccc([N+](=O)[O-])c2)C1c1ccccc1 (stereo unspecified) | 42.2 µM
CC1N=C(S)N(Nc2cccc(Cl)c2)C1c1cccc(C#N)c1 (stereo unspecified) | > 99.4 µM
CCC1N=C(S)N(Nc2cccc(C)c2)C1c1ccccc1 (stereo unspecified) | ≥ 53.6 µM
Cc1nc(S)n(Nc2cccc(Cl)c2)c1-c1cccc(Br)c1 | 3 µM

tested on: Simian immunodeficiency virus; assay: Concentration required to inhibit the viral (SIV mac251) cytopathic effect by 50% in MT-4 cells.; type: functional, organism-based, MT4; details: Simian immunodeficiency virus, mac251, MT4; method in brief: as §1

IC50 | Compound
> 20.4 µM | Cc1cc(C)cc(Nn2cnc(C)c2-c2ccccc2)c1
> 39.7 µM | Cc1nc(SCc2ccccc2)n(Nc2cccc(Cl)c2)c1-c1ccccc1
> 187 µM | Cc1cccc(NN2C(S)=NC(C)C2c2cccc(C(=O)O)c2)c1 (stereo unspecified)

Continued, molecule first:

Compound | IC50
Cc1ncn(Nc2ccccc2)c1-c1ccccc1 | > 52.2 µM
CC1N=C(S)N(Nc2cccc([N+](=O)[O-])c2)C1c1ccccc1 (stereo unspecified) | 7.54 µM
Cc1cccc(Nn2cnc(C)c2C)c1 | > 312 µM
CC1N=C(S)N(Nc2cccc(Cl)c2)C1c1cccc(C#N)c1 (stereo unspecified) | > 99.4 µM
Cc1ncn(Nc2cccc(Cl)c2)c1-c1cccc(C(=O)O)c1 | > 161 µM
CCC1N=C(S)N(Nc2cccc(C)c2)C1c1ccccc1 (stereo unspecified) | > 53.6 µM
CCc1ncn(Nc2cccc(C)c2)c1-c1ccccc1 | > 27.9 µM
Cc1nc(S)n(Nc2cccc(Cl)c2)c1-c1cccc(Br)c1 | 1.75 µM

same assay, conditions: mt4

IC50 | Compound
> 67.3 µM | Clc1cccc(Nn2cnc3c2CCCC3)c1
> 214 µM | Cc1ncn(Nc2cccc(Cl)c2)c1C

tested on: MT4; assay: Concentration that reduced the MT-4 cell viability by 50%.; type: functional, Homo sapiens; details: not given
Method in brief: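 Mock-infected MT-4 cells, run in parallel with the antiviral assay, were exposed to compound. Viability on day 5 was read by MTT colorimetry. The value is the concentration lowering viability by 50%. Averages ± SD from at least two independent experiments.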

Compound | CC50
Clc1cccc(Nn2cnc3c2CCCC3)c1 | 67.3 µM
Cc1ncn(Nc2cccc(Cl)c2)c1C | 214 µM

same assay, conditions: Homo sapiens, MT4

Compound | CC50
Cc1ncn(Nc2ccccc2)c1-c1ccccc1 | 52.2 µM
CC1N=C(S)N(Nc2cccc([N+](=O)[O-])c2)C1c1ccccc1 (stereo unspecified) | 48.3 µM
Cc1cc(C)cc(Nn2cnc(C)c2-c2ccccc2)c1 | 20.4 µM
Cc1cccc(Nn2cnc(C)c2C)c1 | 312 µM
CC1N=C(S)N(Nc2cccc(Cl)c2)C1c1cccc(C#N)c1 (stereo unspecified) | 99.4 µM
Cc1ncn(Nc2cccc(Cl)c2)c1-c1cccc(C(=O)O)c1 | 161 µM
Cc1nc(SCc2ccccc2)n(Nc2cccc(Cl)c2)c1-c1ccccc1 | 39.7 µM
CCC1N=C(S)N(Nc2cccc(C)c2)C1c1ccccc1 (stereo unspecified) | 53.6 µM
CCc1ncn(Nc2cccc(C)c2)c1-c1ccccc1 | 27.9 µM
Cc1cccc(NN2C(S)=NC(C)C2c2cccc(C(=O)O)c2)c1 (stereo unspecified) | 187 µM
Cc1nc(S)n(Nc2cccc(Cl)c2)c1-c1cccc(Br)c1 | 44 µM
